# Bioassay records (PubChem)
# SR-BI DiI inh – blocks mouse SR-BI lipid uptake from DiI-HDL | Q61009 | ldlA[mSR-BI] CHO cells, DiI-HDL uptake fluorescence, 3 h | inhibition, % at 12.5 µM | 0.96% of 320,000 active | AID 488896;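 active = mean replicate inhibition of at least 70% and a set share of replicates each scoring 70 or more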;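 note: 0% = median of neutral control wells and 100% = median of positive control wells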
# Target sequence (Q61009 whole entry, looked up): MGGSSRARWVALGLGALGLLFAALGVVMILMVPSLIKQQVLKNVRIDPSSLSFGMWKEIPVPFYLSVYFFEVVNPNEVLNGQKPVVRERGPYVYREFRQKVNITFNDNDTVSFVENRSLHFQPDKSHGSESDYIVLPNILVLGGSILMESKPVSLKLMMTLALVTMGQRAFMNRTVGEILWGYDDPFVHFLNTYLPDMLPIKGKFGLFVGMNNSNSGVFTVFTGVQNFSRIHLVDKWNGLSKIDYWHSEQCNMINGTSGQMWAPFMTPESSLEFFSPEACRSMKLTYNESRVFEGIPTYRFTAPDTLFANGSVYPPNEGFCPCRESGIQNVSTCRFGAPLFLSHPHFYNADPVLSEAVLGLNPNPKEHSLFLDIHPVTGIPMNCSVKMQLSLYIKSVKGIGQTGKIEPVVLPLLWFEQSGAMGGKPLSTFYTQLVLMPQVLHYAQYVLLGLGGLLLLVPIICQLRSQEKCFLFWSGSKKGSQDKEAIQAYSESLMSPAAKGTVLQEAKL
# SR-BI uptake up – enhances SR-BI lipid uptake from DiI-HDL; 0.096% of 320,000 active; activation, % at 12.5 µM; CHO ldlA[mSR-BI] cells, DiI-HDL uptake fluorescence, 3 h; 100 = double the neutral-control signal;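 active = mean replicate activation of at least 60% and every replicate at or above 60%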;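 note: 0% = median plate neutral-control signal and 100% = twice that signal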
#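 Assay system: CHO ldlA[mSR-BI] cells, LDL receptor-null, SR-BI overexpressing; medium: Ham's F12 with 0.5% BSA, HEPES 25 mM, pH 7.4; also added: DiI-HDL 10 µg/mL; timing: 3 h uptake period with compound, 37 °C; signal: DiI fluorescence, bottom read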
# TAG inh – reduces triacylglycerol accumulation in H9c2 cells; Nile Red lipid (TAG) fluorescence; cells loaded with 200 µM oleic acid; inhibition, % at 12.5 µM; 0.66% of 230,000 active; AID 651582;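 active = pattern-corrected inhibition of lipid staining of at least 50% with the nuclear-stain viability signal not falling by more than 50%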;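 note: 0% = DMSO wells and 100% = triacsin C control wells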
# SMARCA2 act – activators of SMARCA2 function; 1% of 370,000 active; activation, % at 9.1 µM; MG213 cells, MMTV-luciferase reporter, dexamethasone, overnight; in the data active = activation above about 7.8%;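 note: 0% = vehicle wells and 100% = reference activator wells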
# Vif imaging – blocks HIV Vif function; HEK293T cells, Vif self-association by quenched fluorescence, imaging, 24 h; inhibition, % at 7.49 µM; 0.35% of 340,000 active; in the data active = inhibition above about 50%, passing the limit was not always enough
# * hit, by the source's call; ? = inconclusive; · = not tested or not shown. A selection: hits, their analogues and other compounds. The true share with any hit is near 2.5%.
SMILES,SR-BI DiI inh,SR-BI uptake up,TAG inh,SMARCA2 act,Vif imaging
COc1ccc2oc(-c3ccc(C)c(NC(=O)c4ccc(N5CCOCC5)c([N+](=O)[O-])c4)c3)nc2c1,32,-32,·,7,73*
O=c1ccsn1Cc1ccccc1,-16,16,-9,2,-3
COc1cc(C(=O)Nc2nc3ccccc3[nH]2)ccc1OC(F)F,·,·,-8,4,-9
COCCNC(=O)c1nn2c(C(F)(F)F)cc(-c3ccccc3)nc2c1Br,·,·,4,0,-5
N[C@H]1CC[C@@H]2SC[C@@H](C(=O)O)N2C1=O,·,·,·,-1,·
Nc1ccc(-c2cnc(-c3ccc(N)cc3)nc2)cc1,5,-5,20,2,77*
COc1ccc(OC)c(NC(=O)C(=O)N/N=C/c2ccccc2[N+](=O)[O-])c1,81*,-81,·,-2,2
COCCCNC(=O)c1oc(=O)c2ccccc2c1-c1ccc(C)cc1,·,·,·,-3,·
COc1ccc(-c2csc(NC(=O)CCCc3nc4ccccc4c(=O)[nH]3)n2)cc1OC,23,-23,2,-4,-2
Cc1[nH]nc2c1C(c1cccc(C(F)(F)F)c1)N(Cc1ccccc1)C2=O (stereo unspecified),·,·,·,0,·
O=C(NCCc1c[nH]c2ccccc12)OCc1cn(Cc2ccccc2Cl)nn1,·,·,·,-1,·
Cc1ccccc1NS(=O)(=O)c1cc(C(=O)Nc2cccc([N+](=O)[O-])c2)ccc1C,72*,-72,·,-7,0
Cc1c(C(=O)Nc2cccc([N+](=O)[O-])c2)csc1-c1ccccc1,89*,-89,·,3,25
O=C(NCc1ccccc1)[C@H]1CCCN1C(=O)[C@H]1CCCN1C(=O)c1ccc(Cl)cc1,·,·,·,-4,·
CC(=O)N1C[C@@H](CN2C(=O)CCC2=O)[C@@H]2C[C@H]1c1ccccc1N2C,·,·,·,-2,·
Cc1ncc(C(=O)O)c(C(=O)O)c1N,-12,12,·,-2,62*
CCN(C(=O)[C@@H]1CCCN1C(=O)c1cccs1)c1nc2cc(Cl)ccc2s1,78*,-78,·,8,0
Cc1nc(SCc2ccc(Br)cc2)[nH]c(=O)c1C,-21,21,-1,-4,52*
COc1ccc(COc2cc(-c3cccc(OC)c3)nc3ccc(NC(=O)c4ccc(C)cc4)cc23)cc1,72*,-72,28,1,-11
COc1ccc(Cl)cc1Nc1nc(-c2sc(NC(=O)c3ccco3)nc2C)cs1,89*,-89,20,2,4
COC(=O)[C@@]12CCCCC3=C1N(CCC3)C(=O)[C@H]2CC(=O)NCC1CCCCC1,·,·,·,-1,·
COc1ccc(NC(=O)c2ccc3[nH]c(C)c(C)c3c2)c(OC)c1,109*,-109,·,2,0
Cc1ccc(/C=N/Nc2cc(C)nc(NCc3ccccc3)n2)cc1,9,-9,9,2,11
COc1cc(OC)cc(C(=O)NC(C)CNc2ccc(Cl)cc2[N+](=O)[O-])c1 (stereo unspecified),79*,-79,·,-3,-6
COC(=O)[C@]12C[C@H](CC(=O)NCc3ccc(OC)c(OC)c3)C(=O)N(Cc3ccc4c(c3)OCO4)C1=C[C@H](COCc1ccccc1)O[C@@H]2C,·,·,·,-4,·
SMILES,SR-BI DiI inh,SR-BI uptake up,TAG inh,SMARCA2 act,Vif imaging
COc1cc(C(=O)Nc2ccc(NC(C)=O)cc2)ccc1OCc1ccccc1,78*,-78,-8,-2,-11
COC(=O)C1=C(C)N(Cc2ccccc2C(F)(F)F)C(=NCc2ccccc2C(F)(F)F)NC1c1cccc(F)c1 (stereo unspecified),·,·,·,-5,·
COc1ccc(C(=O)Nc2ccc(Nc3ccccc3)cc2)cc1OC,79*,-79,-6,0,-6
COc1cc(OC)c2cc(C(=O)N/N=C/c3cccc(OC)c3O)[nH]c2c1,121*,-121,55*,-5,-9
NC(=S)n1[nH]c(-c2ccc([N+](=O)[O-])cc2)c(N=Nc2ccccc2[N+](=O)[O-])c1=O,89*,-89,-1,7,-1
CC1(C)CC(=O)C=C(C#CC2(O)CCCCC2)C1,·,·,56*,-5,5
CCN(C(=O)CSc1ccccn1)C1CCCCC1,-11,11,-9,-2,-4
COc1cc(OC)cc(-c2c(-c3cccs3)c3cc(-c4ccc(OC)c(OC)c4)ccc3n2C)c1,79*,-79,-44,1,1
Cc1cc(N2CCN(CC(C)(C)O)C[C@@H]2C)ccc1N1CCN(Cc2ccccc2)[C@@H](C)C1,·,·,·,-2,·
OCC1OC(n2cnc3c(NC4CCCC4)ncnc32)C(O)C1O (stereo unspecified),-1,1,-12,4,?
N#Cc1c(NC(=O)CSC2=NCCS2)sc2c1CCCC2,82*,-82,·,-3,-3
Cc1ccc2nc(-c3ccc(NC(=O)COC(=O)c4ccco4)cc3)sc2c1,-20,20,·,7.9*,-4
CCC(=O)NCCCCCCNC(=O)CC,-19,19,·,1,-4
COC(=O)[C@]12C[C@H](CC(=O)N3CCSCC3)C(=O)N(CCc3ccc(OC)c(OC)c3)C1=C[C@H](COCc1ccccc1)O[C@@H]2C,·,·,·,-1,·
C[C@H](O)[C@@H]1CN2CCc3c([nH]c4c(-c5ccccc5)cccc34)[C@@H]2C[C@@H]1N(C)C(=O)NC1CCCCC1,·,·,·,2,·
Cc1cc2nc(Cl)c(Cl)nc2cc1C,-21,21,16,1,67*
CCC(C)Sc1ccc(-c2nc3cnccn3c2NC2CCCCC2)cc1 (stereo unspecified),63,-63,21,3,9
Cc1[nH]c2ccccc2c1N=Nc1ccc(F)cc1,83*,-83,19,0,13
CC(C)(C)NC(=O)C[C@H]1C[C@H](C(=O)N2CCOCC2)[C@@]2(C)c3[nH]c4ccc(Cl)cc4c3CCN2C1=O,6,-6,12,-2,·
CC1CCN(S(=O)(=O)c2ccc(C(=O)Nc3ccccc3-c3nc4ccccc4[nH]3)cc2)CC1,34,-34,·,9.7*,-6
CC(C)CN(C(=O)c1cccc(F)c1)c1c(N)n(CC(C)C)c(=O)[nH]c1=O,·,·,·,-1,33
Cc1ccc(-n2c(SCC(=O)Nc3cccc4ccccc34)nnc2-c2cccs2)cc1,·,·,·,2,·
CC1(C)OC(=O)C2=C(CC(CCc3ccccc3)OC2c2ccc(Cl)c(Cl)c2)O1 (stereo unspecified),·,·,·,0,·
COc1ccc(CNC(=O)c2ccc(N3CCOCC3)c([N+](=O)[O-])c2)cc1,12,-12,0,-1,32
CCc1nnc(NC(=O)c2nc(S(=O)(=O)Cc3ccc(C)cc3)ncc2Cl)s1,-64,64*,·,-14,-17
CCc1ccc(NC(=O)C2=CC=CN3CCS(=O)(=O)N=C23)cc1,-5,5,13,-2,10
Cc1n[nH]c(=O)nc1Nc1ccc(O)cc1,-5,5,·,1,66*
Cc1ccc(S(=O)(=O)N2CC3=C(c4ccccc4)CC4(C)C(=O)C(C)(C)CC4=C3C2)cc1 (stereo unspecified),·,·,·,-4,·
Cc1ccc(-c2[nH]c3ccccc3c2SCCNC(=O)c2cc3ccccc3oc2=O)cc1,22,-22,4,1,3
